Experimental data published in article PMC7025391 (The Lancet. Oncology, 2019).
Read-outs that look alike come from different tables or passages of the source.

What was measured:
[1] = test system: patients with recurrent EOC or BC; assay: Phase 1b 3+3 dose escalation: DLTs, MTD and RP2D; format: in vivo, human
Outline: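 Classic 3+3 design with continuous 28-day cycles: oral alpelisib q.d. plus olaparib tablets b.i.d. Levels were 250/100 mg, 250/200 mg, 300/200 mg and 200/200 mg. Escalation followed 0/3 or 1/6 DLTs in cycle 1, graded by CTCAE v4.03. DLTs were prespecified grade ≥3 treatment-related toxicities. Monitoring was weekly in cycles 1–2, then day 1 of each cycle. Six EOC patients were then expanded at the MTD.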

[2] = Pharmacokinetics: steady state Cmax of alpelisib and olaparib; format: in vivo, human; settings: combination; for Effect of the other drug's dosing on Cmax: dose levels 0-3; for Steady state Cmax compared with monotherapy: day 8, 2 hours post dosing
Outline: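 Blood sampled for alpelisib and olaparib levels on cycle 1 day 1 (time 0) and on days 8 and 15 at 0, 1, 2, 4 and 8 h after dosing both agents. Patients took oral alpelisib once daily and olaparib tablets twice daily, continuously on 28-day cycles, at alpelisib 200–300 mg with olaparib 100–200 mg.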

[3] = test system: EOCs that are gBRCAwt but HRD positive and platinum resistant; settings: gBRCAwt but HRD positive and platinum resistant EOC; QUADRA study; cited from earlier work
EOC patients = settings: cited from earlier work
patients = settings: olaparib monotherapy, SOLO1 study; cited from earlier work

Row | SMILES | MTD and RP2D, alpelisib dose ([1]; orally once daily, combined with olaparib 200 mg twice daily) [mg] | Dose proportionality of drug exposure [2] | Effect of the other drug's dosing on Cmax [2] | Steady state Cmax compared with monotherapy [2] | Response to monotherapy [3] [%] | MTD and RP2D, olaparib dose ([1]; orally twice daily (tablet), combined with alpelisib 200 mg once daily) [mg] | Objective response rate expected from monotherapy (EOC patients; BRCAwt, platinum-resistant ovarian carcinomas, no ref given) | ORR as monotherapy (EOC patients; gBRCAwt / BRCAwt platinum resistant patients) | Expected response rate of monotherapy (EOC patients; platinum resistant gBRCAmut EOC) [%] | Expected response rate of monotherapy (EOC patients; platinum resistant gBRCAwt EOC) | Expected response rate of monotherapy (EOC patients; platinum sensitive gBRCAmut EOC) [%] | Expected response rate of monotherapy (EOC patients; platinum sensitive gBRCAwt EOC) [%] | Fatigue, share of patients (patients) [%] | Nausea, share of patients (patients) [%] | Vomiting, share of patients (patients) [%]
1 | Cc1nc(NC(=O)N2CCC[C@H]2C(N)=O)sc1-c1ccnc(C(C)(C)C(F)(F)F)c1 [alpelisib] | 200 | increasing proportionally with increasing dose | unaffected by olaparib dosing | comparable to values when testing these agents as monotherapy |  |  |  |  |  |  |  |  |  |  | 
2 | NC(=O)c1cccc2cn(-c3ccc([C@@H]4CCCNC4)cc3)nc12 [niraparib] |  |  |  |  | 10 |  |  |  |  |  |  |  |  |  | 
3 | O=C(c1cc(Cc2n[nH]c(=O)c3ccccc23)ccc1F)N1CCN(C(=O)C2CC2)CC1 [olaparib] |  | increasing proportionally with increasing dose | unaffected by alpelisib dosing | comparable to values when testing these agents as monotherapy |  | 200 | 4–5% | ~ 5% | 28 | ~ 5% | ≥ 60 | 50 | 63 | 77 | 40
